From ChEMBL document CHEMBL2311404, “Synthesis, antibacterial activity and docking of 14-membered 9-O-(3-arylalkyl) oxime 11,12-cyclic carbonate ketolides” (2013)
≈ marks a conversion by molar mass, not a printed value.

Key:
Format in all cases: functional
Staphylococcus hominis [1] = assay: Antibacterial activity against methicillin-resistant, inducible MLS-resistant, coagulase-deficient Staphylococcus hominis E 3 by broth microdilution method
How it was run: (§1)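 Clinical isolates confirmed by 16S rDNA sequencing. MIC determined by broth microdilution following CLSI recommendations. Quality-control strains were S. aureus ATCC 29213 and S. pneumoniae ATCC 49619. Azithromycin and clarithromycin were run in parallel as reference agents.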

[2] = tested on: Staphylococcus epidermidis; assay: Antibacterial activity against methicillin-resistant, constitutive MLS-resistant Staphylococcus epidermidis E 2 by broth microdilution method; how it was run: as §1
[3] = tested on: Staphylococcus epidermidis; assay: Antibacterial activity against methicillin-susceptible, inducible MLS-resistant Staphylococcus epidermidis E 1 by broth microdilution method; how it was run: as §1
[4] = tested on: Staphylococcus haemolyticus; assay: Antibacterial activity against methicillin-resistant, constitutive MLS-resistant, coagulase-deficient Staphylococcus haemolyticus PU 19 expressing ermA gene by broth microdilution method; how it was run: as §1
Staphylococcus aureus [5] = assay: Antibacterial activity against methicillin-sensitive, inducible MLS-resistant Staphylococcus aureus PU 64 expressing ermA gene by broth microdilution method; how it was run: as §1
Staphylococcus aureus [6] = assay: Antibacterial activity against methicillin-resistant, constitutive MLS-resistant Staphylococcus aureus PU 20 expressing ermC gene by broth microdilution method; how it was run: as §1
Staphylococcus aureus [7] = assay: Antibacterial activity against methicillin-resistant, inducible MLS-resistant Staphylococcus aureus PU 32 expressing ermA gene by broth microdilution method; how it was run: as §1
Staphylococcus aureus [8] = assay: Antibacterial activity against erythromycin-susceptible Staphylococcus aureus ATCC 29213 by broth microdilution method
How it was run: (§2)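 MIC by broth microdilution following CLSI recommendations. Clinical isolates were identified by 16S rDNA sequencing and labeled by genotype and phenotype. S. aureus ATCC 29213 and S. pneumoniae ATCC 49619 served as control strains, with azithromycin and clarithromycin as reference agents.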

Streptococcus pyogenes [9] = assay: Antibacterial activity against erythromycin-susceptible Streptococcus pyogenes A3 by broth microdilution method; how it was run: as §2
Streptococcus pyogenes [10] = assay: Antibacterial activity against constitutive MLS-resistant Streptococcus pyogenes A2 by broth microdilution method; how it was run: as §1
[11] = tested on: Streptococcus dysgalactiae; assay: Antibacterial activity against erythromycin-resistant Streptococcus dysgalactiae A1 expressing efflux pump by broth microdilution method; how it was run: as §1
Streptococcus pneumoniae [12] = assay: Antibacterial activity against penicillin-susceptible, constitutive MLS-resistant Streptococcus pneumoniae PU 27 expressing erm gene by broth microdilution method; how it was run: as §1
Streptococcus pneumoniae [13] = assay: Antibacterial activity against penicillin-susceptible Streptococcus pneumoniae PU 09 expressing mef gene by broth microdilution method; how it was run: as §2
Streptococcus pneumoniae [14] = assay: Antibacterial activity against penicillin-resistant, constitutive MLS-resistant Streptococcus pneumoniae PU 11 expressing erm and mef genes by broth microdilution method; how it was run: as §1
Streptococcus pneumoniae [15] = assay: Antibacterial activity against erythromycin-sensitive Streptococcus pneumoniae ATCC 49619 by broth microdilution method; how it was run: as §2
[16] = tested on: Staphylococcus epidermidis; assay: Ratio of azithromycin MIC to compound MIC for methicillin-resistant, constitutive MLS-resistant Staphylococcus epidermidis E 2
[17] = tested on: Staphylococcus epidermidis; assay: Ratio of clarithromycin MIC to compound MIC for methicillin-resistant, constitutive MLS-resistant Staphylococcus epidermidis E 2
[18] = tested on: Staphylococcus haemolyticus; assay: Ratio of azithromycin MIC to compound MIC for methicillin-resistant, constitutive MLS-resistant, coagulase-deficient Staphylococcus haemolyticus PU 19 expressing ermA gene
[19] = tested on: Staphylococcus haemolyticus; assay: Ratio of clarithromycin MIC to compound MIC for methicillin-resistant, constitutive MLS-resistant, coagulase-deficient Staphylococcus haemolyticus PU 19 expressing ermA gene
Streptococcus pyogenes [20] = assay: Ratio of clarithromycin MIC to compound MIC for constitutive MLS-resistant Streptococcus pyogenes A2
Streptococcus pyogenes [21] = assay: Ratio of azithromycin MIC to compound MIC for constitutive MLS-resistant Streptococcus pyogenes A2
Streptococcus pneumoniae [22] = assay: Ratio of azithromycin MIC to compound MIC for penicillin-resistant, constitutive MLS-resistant Streptococcus pneumoniae PU 11 expressing erm and mef genes
Streptococcus pneumoniae [23] = assay: Ratio of clarithromycin MIC to compound MIC for penicillin-resistant, constitutive MLS-resistant Streptococcus pneumoniae PU 11 expressing erm and mef genes
[24] = tested on: Streptococcus dysgalactiae; assay: Ratio of clarithromycin MIC to compound MIC for erythromycin-resistant Streptococcus dysgalactiae A1 expressing efflux pump
Streptococcus pneumoniae [25] = assay: Ratio of clarithromycin MIC to compound MIC for penicillin-susceptible Streptococcus pneumoniae PU 09 expressing mef gene
[26] = tested on: Staphylococcus epidermidis; assay: Ratio of azithromycin MIC to compound MIC for methicillin-susceptible, inducible MLS-resistant Staphylococcus epidermidis E 1
[27] = tested on: Staphylococcus epidermidis; assay: Ratio of clarithromycin MIC to compound MIC for methicillin-susceptible, inducible MLS-resistant Staphylococcus epidermidis E 1
Staphylococcus hominis [28] = assay: Ratio of azithromycin MIC to compound MIC for methicillin-resistant, inducible MLS-resistant, coagulase-deficient Staphylococcus hominis E 3
Staphylococcus hominis [29] = assay: Ratio of clarithromycin MIC to compound MIC for methicillin-resistant, inducible MLS-resistant, coagulase-deficient Staphylococcus hominis E 3

CC[C@H]1OC(=O)[C@H](C)C(=O)[C@H](C)[C@@H](O[C@@H]2O[C@H](C)C[C@H](N(C)C)[C@H]2O)[C@](C)(OC)C[C@@H](C)/C(=N\OCCCc2cnc3ccccc3c2)[C@H](C)[C@H]2OC(=O)O[C@@]21C
MIC (Staphylococcus hominis [1]): 2 µg/mL (≈ 2.51 µM)
MIC [2]: > 256 µg/mL
MIC [3]: 0.5 µg/mL (≈ 0.627 µM)
MIC [4]: > 256 µg/mL
MIC (Staphylococcus aureus [5]): 1 µg/mL (≈ 1.25 µM)
MIC (Staphylococcus aureus [6]): > 256 µg/mL
MIC (Staphylococcus aureus [7]): 1 µg/mL (≈ 1.25 µM)
MIC (Staphylococcus aureus [8]): 0.5 µg/mL (≈ 0.627 µM)
MIC (Streptococcus pyogenes [9]): 0.016 µg/mL (≈ 0.0201 µM)
MIC (Streptococcus pyogenes [10]): 32 µg/mL (≈ 40.1 µM)
MIC [11]: 0.5 µg/mL (≈ 0.627 µM)
MIC (Streptococcus pneumoniae [12]): 1 µg/mL (≈ 1.25 µM)
MIC (Streptococcus pneumoniae [13]): 0.5 µg/mL (≈ 0.627 µM)
MIC (Streptococcus pneumoniae [14]): 64 µg/mL (≈ 80.2 µM)
MIC (Streptococcus pneumoniae [15]): 0.064 µg/mL (≈ 0.0802 µM)

CC[C@H]1OC(=O)[C@H](C)C(=O)[C@H](C)[C@@H](O[C@@H]2O[C@H](C)C[C@H](N(C)C)[C@H]2O)[C@](C)(OC)C[C@@H](C)/C(=N\OCC#Cc2cncc3ccccc23)[C@H](C)[C@H]2OC(=O)O[C@@]21C
Ratio [16]: >8
Ratio [17]: >8
Ratio [18]: >8
Ratio [19]: >8
Ratio (Streptococcus pyogenes [20]): >8
Ratio (Streptococcus pyogenes [21]): >8
Ratio (Streptococcus pneumoniae [22]): >8
Ratio (Streptococcus pneumoniae [23]): >8
Ratio [24]: 500
Ratio (Streptococcus pneumoniae [25]): 125
Ratio [26]: >16000
Ratio [27]: >16000
Ratio (Staphylococcus hominis [28]): >4000
Ratio (Staphylococcus hominis [29]): >4000
MIC (Staphylococcus hominis [1]): 0.064 µg/mL (≈ 0.0806 µM)
MIC [2]: 32 µg/mL (≈ 40.3 µM)
MIC [3]: 0.016 µg/mL (≈ 0.0202 µM)
MIC [4]: 32 µg/mL (≈ 40.3 µM)
MIC (Staphylococcus aureus [7]): 0.032 µg/mL (≈ 0.0403 µM)
MIC (Staphylococcus aureus [8]): 0.016 µg/mL (≈ 0.0202 µM)
MIC (Streptococcus pyogenes [9]): ≤ 0.008 µg/mL
MIC (Streptococcus pyogenes [10]): 16 µg/mL (≈ 20.2 µM)
MIC [11]: 0.016 µg/mL (≈ 0.0202 µM)
MIC (Streptococcus pneumoniae [12]): 0.064 µg/mL (≈ 0.0806 µM)
MIC (Streptococcus pneumoniae [13]): 0.032 µg/mL (≈ 0.0403 µM)
MIC (Streptococcus pneumoniae [14]): 16 µg/mL (≈ 20.2 µM)
MIC (Streptococcus pneumoniae [15]): ≤ 0.008 µg/mL
